Assay [1] deals with T1, Tyrosine-protein phosphatase non-receptor type 11 (Homo sapiens, UniProt Q06124).
T1 sequence (Q06124 whole entry): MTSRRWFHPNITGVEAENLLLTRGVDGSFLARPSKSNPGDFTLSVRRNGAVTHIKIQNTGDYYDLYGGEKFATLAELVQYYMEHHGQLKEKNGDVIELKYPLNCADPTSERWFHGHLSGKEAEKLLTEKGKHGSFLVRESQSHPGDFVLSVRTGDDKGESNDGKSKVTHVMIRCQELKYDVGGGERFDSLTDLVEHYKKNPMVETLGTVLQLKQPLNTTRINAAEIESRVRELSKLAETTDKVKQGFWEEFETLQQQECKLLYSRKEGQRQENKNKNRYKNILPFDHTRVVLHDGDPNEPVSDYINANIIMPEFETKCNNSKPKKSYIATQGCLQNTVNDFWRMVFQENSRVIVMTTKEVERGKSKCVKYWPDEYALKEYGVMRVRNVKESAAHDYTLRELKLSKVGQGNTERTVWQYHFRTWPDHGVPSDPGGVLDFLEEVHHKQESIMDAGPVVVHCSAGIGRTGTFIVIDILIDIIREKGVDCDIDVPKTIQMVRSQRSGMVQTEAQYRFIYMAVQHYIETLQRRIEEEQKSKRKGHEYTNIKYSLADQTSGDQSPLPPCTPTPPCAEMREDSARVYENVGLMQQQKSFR
The assay is described as follows: Inhibition of SHP2. In outline:
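SHP2 pre-incubated 10-15 min with a 2-fold inhibitor series (100-3.125 µM) in buffer with 2 mM DTE and 0.025% NP-40. Reaction used 1 mM p-nitrophenyl phosphate. Enzyme was set to give 1-2 OD405/h. Velocity was taken from the A405 slope, with quadruplicate wells. IC50 came from linear extrapolation against log concentration.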

In assay [2] the target is T2, Tyrosine-protein phosphatase non-receptor type 1 (Homo sapiens, UniProt P18031).
T2 sequence (P18031 whole entry): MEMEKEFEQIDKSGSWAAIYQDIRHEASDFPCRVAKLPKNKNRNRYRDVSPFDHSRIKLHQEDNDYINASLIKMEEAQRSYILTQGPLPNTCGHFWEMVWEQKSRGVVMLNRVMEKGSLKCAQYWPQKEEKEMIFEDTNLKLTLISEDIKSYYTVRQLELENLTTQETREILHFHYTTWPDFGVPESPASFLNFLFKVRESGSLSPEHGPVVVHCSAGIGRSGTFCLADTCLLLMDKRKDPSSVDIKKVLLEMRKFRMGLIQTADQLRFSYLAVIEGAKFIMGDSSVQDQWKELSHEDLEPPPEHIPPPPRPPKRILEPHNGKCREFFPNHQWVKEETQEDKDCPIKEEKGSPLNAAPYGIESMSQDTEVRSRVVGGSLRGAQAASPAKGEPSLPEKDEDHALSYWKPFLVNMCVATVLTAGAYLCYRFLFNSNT
Nature of the assay: Inhibition of PTP1b. In outline: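 PTP1b pre-incubated 10-15 min with inhibitor (2-fold series, 100 down to 3.125 µM) in 25 mM HEPES, 50 mM NaCl, 2.5 mM EDTA, 2 mM DTE, 0.025% NP-40. Reaction started with 1 mM p-nitrophenyl phosphate. Velocity from the A405 slope relative to an inhibitor-free control, quadruplicates. IC50 by linear extrapolation of velocity versus log concentration, with 100 µM as the upper limit.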

Assay [3] addresses T3, Phosphotyrosine-protein phosphatase PTPB (Mycobacterium tuberculosis, UniProt P96830).
T3 sequence (P96830 whole entry): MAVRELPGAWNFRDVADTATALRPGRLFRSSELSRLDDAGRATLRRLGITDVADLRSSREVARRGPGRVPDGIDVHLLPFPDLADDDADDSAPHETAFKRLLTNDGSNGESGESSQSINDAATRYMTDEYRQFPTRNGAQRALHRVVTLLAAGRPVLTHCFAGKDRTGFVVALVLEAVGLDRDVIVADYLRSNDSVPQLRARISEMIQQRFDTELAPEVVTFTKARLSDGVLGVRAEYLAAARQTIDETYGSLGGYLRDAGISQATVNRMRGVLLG
The assay is described as follows: Inhibition of Mycobacterium tuberculosis ptpb. In outline: (§1)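 MptpA or MptpB was expressed in E. coli BL21(DE3) with 1 mM IPTG for 4 h at 25 °C, then purified by Ni-NTA and Superdex 75 gel filtration. Enzyme was pre-incubated 10-15 min with inhibitor (100-3.125 µM, 2-fold) in 25 mM HEPES, 50 mM NaCl, 2.5 mM EDTA, 2 mM DTE, 0.025% NP-40. Reaction used 1 mM p-nitrophenyl phosphate, read as A405 slope, quadruplicate, IC50 from log-concentration extrapolation.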

The target of assay [4] is Dual specificity protein phosphatase 3 (Homo sapiens, UniProt P51452). Nature of the assay: Inhibition of VHR. In outline: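 VHR in 25 mM MOPS, 5 mM EDTA, 2 mM DTE, 0.025% NP-40, pre-incubated 10-15 min with inhibitor at 100-3.125 µM (2-fold). Reaction started with 1 mM p-nitrophenyl phosphate. Rate from the A405 slope versus control, in quadruplicate. IC50 was derived by linear extrapolation of velocity against log inhibitor concentration.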

The target in assay [5] is T4, Low molecular weight protein-tyrosine phosphatase A (Mycobacterium tuberculosis, UniProt P9WIA1).
T4 sequence (P9WIA1 whole entry): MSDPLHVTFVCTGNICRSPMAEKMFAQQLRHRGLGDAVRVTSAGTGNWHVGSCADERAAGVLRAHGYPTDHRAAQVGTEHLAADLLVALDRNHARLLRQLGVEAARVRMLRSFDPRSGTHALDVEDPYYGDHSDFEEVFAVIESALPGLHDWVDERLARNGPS
Nature of the assay: Inhibition of Mycobacterium tuberculosis ptpA. In outline:
as §1

The target in assay [6] is T5, M-phase inducer phosphatase 1 (Homo sapiens, UniProt P30304).
T5 sequence (P30304 whole entry): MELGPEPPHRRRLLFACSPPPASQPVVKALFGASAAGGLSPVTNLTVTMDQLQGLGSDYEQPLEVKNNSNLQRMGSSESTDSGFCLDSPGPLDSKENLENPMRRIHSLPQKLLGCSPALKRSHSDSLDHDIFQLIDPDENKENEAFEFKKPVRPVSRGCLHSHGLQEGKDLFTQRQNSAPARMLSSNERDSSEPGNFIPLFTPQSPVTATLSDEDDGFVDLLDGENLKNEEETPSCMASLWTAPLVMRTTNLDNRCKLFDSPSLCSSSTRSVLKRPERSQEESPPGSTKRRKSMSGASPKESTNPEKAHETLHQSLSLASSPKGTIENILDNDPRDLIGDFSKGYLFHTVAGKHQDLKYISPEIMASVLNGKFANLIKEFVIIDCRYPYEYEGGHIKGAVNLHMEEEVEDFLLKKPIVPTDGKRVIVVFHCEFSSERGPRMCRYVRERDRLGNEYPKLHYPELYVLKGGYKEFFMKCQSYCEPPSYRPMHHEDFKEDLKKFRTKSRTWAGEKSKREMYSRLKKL
Nature of the assay: Inhibition of CDC25a. A digest of the protocol:
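Recombinant CDC25A, pre-incubated 10-15 min with inhibitor in 50 mM Tris, 50 mM NaCl, 0.1 mM EDTA, 2 mM DTE, 0.025% NP-40. Started with p-nitrophenyl phosphate at 50 mM final. Inhibitor at 100-3.125 µM in 2-fold steps. Rate was taken from the A405 slope versus an uninhibited control, in quadruplicate. IC50 came from linear extrapolation against log concentration.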

The record followed here is ChEMBL document CHEMBL1145344, “Brunsvicamides A-C: sponge-related cyanobacterial peptides with Mycobacterium tuberculosis protein tyrosine phosphatase inhibitory activity” (J Med Chem, 2006).

Each structure is given as a SMILES string.

Sequence of Dual specificity protein phosphatase 3 (P51452 whole entry): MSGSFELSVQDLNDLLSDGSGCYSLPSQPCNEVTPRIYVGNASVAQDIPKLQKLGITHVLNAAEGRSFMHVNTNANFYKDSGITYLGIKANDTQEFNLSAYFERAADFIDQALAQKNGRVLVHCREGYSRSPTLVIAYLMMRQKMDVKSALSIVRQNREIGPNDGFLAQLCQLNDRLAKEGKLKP

As to `CC[C@H](C)[C@H](NC(=O)N[C@H]1CCCCNC(=O)[C@H](Cc2ccccc2)NC(=O)[C@H](Cc2c[nH]c3ccccc23)N(C)C(=O)[C@H](CC(C)C)NC(=O)[C@H]([C@@H](C)CC)NC1=O)C(=O)O`, the IC50 in assay [1] and in assay [2] was greater than 100 µM each time.

With `CC[C@H](C)[C@H](NC(=O)N[C@H]1CCCCNC(=O)[C@H](Cc2ccccc2)NC(=O)[C@H](Cc2c[nH]c3ccccc23)N(C)C(=O)[C@H](CC(C)C)NC(=O)[C@H](C(C)C)NC1=O)C(=O)O` [BRUNSVICAMIDE A], the half-inhibitory concentration (IC50) in assay [1] and in assay [2] was greater than 100 µM in each case.

Regarding `CC[C@H](C)[C@H](NC(=O)N[C@@H]1CCCCNC(=O)[C@H](Cc2ccccc2)NC(=O)[C@H](Cc2c[nH]c3ccccc23)N(C)C(=O)[C@H](CC(C)C)NC(=O)[C@H](C(C)C)NC1=O)C(=O)O` [BRUNSVICAMIDE A], the IC50 (usually the concentration needed to halve the response being measured) in assay [3] is 64.2 µM; in assay [4], greater than 100 µM; in assay [5], greater than 100 µM; in assay [6] it was greater than 100 µM.

On to `CC[C@H](C)[C@H](NC(=O)N[C@@H]1CCCCNC(=O)[C@H](Cc2ccccc2)NC(=O)[C@H](Cc2c[nH]c3ccccc23)N(C)C(=O)[C@H](CC(C)C)NC(=O)[C@H]([C@@H](C)CC)NC1=O)C(=O)O`, for which the IC50 in assay [3] is 7.3 µM; in assay [4], greater than 100 µM; in assay [5] it was greater than 100 µM; in assay [6] it was greater than 100 µM.
